Diaph act CS = compounds boosting diaphorase resazurin reduction – biochemical, uHTS, resorufin fluorescence, counter-screen for diaphorase-coupled primary assays, primary screen; Diaphorase/resazurin coupled assay, 16 min; stronger effect = higher value; 1 = vehicle wells, 0 = NADH-free wells; activation factor at 20 µM; 0.005% of 190,000 active;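 active = diaphorase activity raised at least twofold by the compound at 20 µM; inactive = activation factor below 2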
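test system = bacterial diaphorase enzyme (C. kluyveri) | quantity = enzyme 0.07 U/mL final | reagent = NADH substrate 0.114 mM plus resazurin dye 0.1 mM, final | incubation = 16 min enzyme reaction, ambient temperature | buffer or medium = HEPES pH 7.4 buffer with MgCl2 and Tween 20 | signal = fluorescence of resorufin, 544 nm excitation, 590 nm emission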
Diaph inh CS = diaphorase inhibitors and chemical oxidizers, primary screen, counter-screen for diaphorase-coupled primary assays, biochemical, uHTS, resorufin fluorescence | diaphorase resazurin-to-resorufin fluorescence, NADH, 16 min; bacterial (C. kluyveri) enzyme, not human | 0.69% of 190,000 active | AID 1217, 2008 | inhibition, % at 20 µM;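 active = primary screen inhibition at 20 µM above a set limit, cut at about 50% in these data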
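Test system: Clostridium kluyveri diaphorase enzyme / Quantity: diaphorase at 0.14 U/mL in enzyme working solution / Incubation: 16-min room-temperature incubation before reading / Benchmarks: NADH-free wells as positive control, DMSO-only neutral wells / Signal: resorufin fluorescence 544/590 nm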
Lmaj promast = Leishmania major promastigote growth inhibition, primary screen; 9% of 200,000 active; Leishmania major promastigotes, resazurin fluorescence viability; AID 1063, 2008; inhibition, % at 10 µM;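 also: promastigotes grown with compound for 44 hours at 28 °C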
DTT redox prof = compounds producing H2O2 with reducing agent – biochemical, NIH compound library profiling, artefact control for MLSCN library redox annotation, primary screen; AID 878, 2007; activation, % at 10 µM; 0.03% of 200,000 active; DTT-dependent redox cycling H2O2, phenol red/HRP absorbance; 100% = 100 µM peroxide control, 0% = buffer;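 active = activation of at least 50% relative to the plate's high and low controls in the primary single-dose screen; inactive = activation below 50%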;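 also: compound incubated with DTT at 0.8 mM final as the reducing agent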
PfG6PD inh = PfG6PD enzyme inhibitors, primary screen, biochemical, fluorescence intensity, uHTS; glucose-6-phosphate dehydrogenase-6-phosphogluconolactonase (Plasmodium falciparum 3D7); PfGluPho enzyme, NADPH resazurin-diaphorase fluorescence; inhibition, % at 20 µM; 0.78% of 350,000 active;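 active = inhibition reaching at least a set limit at 20 µM in the primary screen, cut at about 59% in these data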
G6PDH counter = L. mesenteroides G6PDH inhibitors, counter-screen for G6PDH-coupled screening assays, biochemical, Leuconostoc mesenteroides enzyme. 0.12% of 200,000 active. glucose-6-phosphate dehydrogenase [Leuconostoc mesenteroides]. Purified L. mesenteroides G6PDH, diaphorase/resazurin coupled fluorescence, 45 min. inhibition, % at 5 µM
Hits are given with their value; . = inactive; / = no result given. This is one part of a sample in which hits are shown more often than they occur. Rule as the data show it, unless noted: active = inhibition above about 50%; inactive = the rest.

SMILES | Diaph act CS | Diaph inh CS | Lmaj promast | DTT redox prof | PfG6PD inh | G6PDH counter
O=C(c1cc2c(s1)CCCC2)N1CCN(S(=O)(=O)c2ccccc2C(F)(F)F)CC1 | . | . | 77 | . | . | .
CCN1CCCC1CNC(=O)c1cc2c(-c3cccc(OC)c3)nn(C)c2s1 (stereo not given) | . | . | 81.8 | . | . | .
CCOc1ccc(S(=O)(=O)NCc2cccnc2)c2ccccc12 | / | / | / | / | . | /
Cc1cccc(Cn2c(Cc3ccccc3)nc3ccccc32)c1 | . | . | 92.4 | . | . | .
N#C/C(=C/c1ccc(CNS(=O)(=O)c2ccccc2)o1)C(=O)NCc1ccccc1 | . | . | . | . | . | .
O=C(CCn1c(=S)oc2ccccc21)N1CCCCC1 | . | . | . | . | . | .
CC(=O)Nc1ccc(N=Cc2c(O)c(C(=O)Nc3ccccc3)cc3ccccc23)cc1 | . | . | . | . | . | .
Cc1nn(-c2ccccc2)c(C)c1/C=N/NC(=O)c1cc(-c2cccc3ccccc23)n[nH]1 | . | . | . | . | . | .
COC(=O)c1ccc(NC(=O)C2CC3CCC2C3)cc1 (stereo not given) | / | / | / | / | . | /
Nc1nnc(SCC(=O)Nc2cccc3ccccc23)s1 | / | / | / | / | . | /
O=C(/C=C/c1ccccc1[N+](=O)[O-])NCCN1C(=O)S/C(=C\c2ccc(F)cc2)C1=O | . | . | . | . | . | .
N#CCCN/N=C(/Cc1nc2ccccc2[nH]1)c1cccc(Cl)c1 | . | . | 78 | . | . | .
CCOC(=O)Cc1csc(NC(=O)NC2(C(F)(F)F)Oc3ccccc3O2)n1 | . | . | 89.8 | . | . | .
COc1cc(C(=O)NCC(c2ccccc2)N(C)C)ccc1OCc1c(C)noc1C (stereo not given) | / | / | / | / | . | /
CC(C)c1ccc(NC(=O)COc2nnc(-c3cccs3)c(-c3cccs3)n2)cc1 | . | . | 82.6 | . | . | .
CC(=O)Nc1ccc(SCC(=O)Nc2cc(C)on2)cc1 | . | . | . | . | . | .
NS(=O)(=O)c1cccc(NC(=O)COC(=O)CCN2C(=O)c3ccccc3C2=O)c1 | / | / | / | / | . | /
Cc1cccc(C2CC(c3ccc(Br)cc3)Nc3nc(N)nn32)c1 (stereo not given) | . | . | 73 | . | . | .
COc1ccc2c(c1)CC/C(=C\c1ccc(C)o1)C2=O | / | / | / | / | . | /
Cc1ccc(NCc2ccc(O)c3ncccc23)cc1 | . | 70 | . | . | . | .
COc1ccc(-c2cc(C(F)F)n3ncc(C(=O)Nc4cccc(S(=O)(=O)N5CCOCC5)c4)c3n2)cc1 | . | . | 65 | . | . | .
CCN(CC)c1nc2c(c(=O)[nH]c(=O)n2C)n1CCOc1ccccc1 | / | / | / | / | . | /
O=C(NCCc1ccccc1)c1ccc(=O)oc1 | . | . | . | . | . | .
Cc1ccc(OCC(=O)N2CCc3ccccc32)cc1 | . | . | . | . | . | .
CC(C(=O)c1ccc(Br)cc1)[n+]1cccc(NC(=O)c2ccccc2)c1 (stereo not given) | . | . | 55.8 | . | . | .
SMILES | Diaph act CS | Diaph inh CS | Lmaj promast | DTT redox prof | PfG6PD inh | G6PDH counter
CC(=O)c1ccc(N2CCN(C(=O)c3ccco3)C(C)C2)c(F)c1 (stereo not given) | . | . | 63.8 | . | . | .
Cc1cc(S(=O)(=O)NCCCN2CCOCC2)ccc1F | . | . | 90.8 | . | . | .
CCOCCCNCc1ccc(OC)c(OC)c1 | . | . | 80 | . | . | .
CC(C)(C)c1ccc(OCCCNC2CCCC2)cc1 | . | . | 99 | . | . | .
Fc1cccc(CN2CCN(Cc3nc(CCc4ccccc4)no3)CC2)c1 | . | . | 79 | . | . | .
CCC1CN(C(=O)N2CCC(C(=O)NCc3cccc(OC)c3OC)CC2)c2cc(C)ccc2O1 (stereo not given) | / | / | / | / | . | /
CC(C)(C)n1nnnc1C(c1cccs1)N(Cc1ccccc1)Cc1cccnc1 (stereo not given) | . | . | 98.7 | . | . | .
Cc1ccc(/C=C/C(=O)c2ccccc(=O)c2O)c(C)c1 | . | . | 80.7 | . | . | .
Cc1cc(N2CCN(C)CC2)nc2ccc(NC(=O)CCC(=O)NCCC3=CCCCC3)cc12 | / | / | 100 | . | . | /
Cc1cc(C)c(C)c(S(=O)(=O)NC(C(=O)NCCc2ccco2)C(C)C)c1C (stereo not given) | / | / | / | / | . | /
CC[C@]12c3[nH]c4cc(CCC(=O)N(C)C)ccc4c3CCN1C(=O)[C@@H](CC(=O)NCc1cccc(C(F)(F)F)c1)C[C@@H]2C(=O)N1CCN(C(=O)C2CC2)CC1 | / | / | / | / | . | /
CCOC(=O)C1CCN(Cc2ccc(Cl)c(Cl)c2)CC1 | . | . | 88 | . | . | .
COC(=O)c1ccccc1NC(=S)N1CCN(C2CCCCC2)CC1 | . | . | . | . | . | .
COc1ccccc1NC(=S)NNC(=O)c1ccccc1Br | . | . | . | . | . | .
CCOc1ccc(-c2noc(-c3ccncc3)n2)cc1OCC | . | . | 93 | . | . | .
CCN(CC)C(=O)c1ccc(COc2ccccc2Cl)cc1 | . | . | 63 | . | . | .
O=C(Cc1ccc(F)cc1)Nc1ccccc1Sc1ccccc1 | . | . | . | . | . | .
COc1ccccc1CN1CCNC(=O)C1CC(=O)NCCc1cnccn1 (stereo not given) | . | . | . | . | . | .
COc1ccc(Cn2c(-c3ccc(Br)cc3)c[n+]3ccccc23)cc1 | . | . | 99 | . | . | .
O=C(NCCc1ccccc1)C(=O)NC1CCCCC1 | . | . | . | . | . | .
O=c1cc(-c2ccccc2)oc2ccccc12 | / | / | / | / | . | /
Nc1c(C(=O)NCc2ccc(F)cc2)c2nc3ccccc3nc2n1CCCN1CCOCC1 | . | . | 100 | . | . | .
CC(=O)Oc1ccccc1C1=NN(C(=O)/C=C/c2ccccc2)C(c2ccccc2)C1 (stereo not given) | . | . | . | . | . | .
COc1cc(CN2CCN(c3ccccc3F)CC2)cc(OC)c1O | . | . | . | . | . | 54
CN1CCC(N(C)C(=O)COc2ccc(S(=O)(=O)N3CCOCC3)cc2)CC1 | . | . | . | . | . | .
COc1ccc(C)cc1NC(=O)CN1CCN(C/C=C/c2ccccc2)CC1 | . | . | 86.2 | . | . | .
